Active and inactive are the calls of the source. The calls are words filed in the database; no cut-off is given here.
Legend:
Mus musculus [1] = assay: Antiinflammatory activity in Balb/C mouse assessed as reduction in LPS-induced IL6 production in plasma at 1 umol/kg, sc administered LPS 15 mins post compound treatment measured after 4 hrs by ELISA; assay type: functional, organism-based
How it was run: (§1)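 Male Balb/C mice, 7-8 weeks old, given compound sc (0.1, 1 or 10 µmoles/kg) or saline. LPS 10 mg/kg was given ip 15 min later, and mice were killed 4 h after that. Spleens were homogenized in PBS with protease inhibitor and centrifuged at 14,000 g, 4 °C. Cytokines in plasma and tissue supernatants were measured by ELISA, with protein by BCA. Dexamethasone 5.6 µmoles/kg was the reference. n = 8-10 mice per treatment.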

Mus musculus [2] = assay: Antiinflammatory activity in Balb/C mouse assessed as reduction in LPS-induced TNF-alpha production in plasma at 1 umol/kg, sc administered LPS 15 mins post compound treatment measured after 4 hrs by ELISA; assay type: functional, organism-based; how it was run: as §1
Mus musculus [3] = assay: Antiinflammatory activity in Balb/C mouse assessed as reduction in LPS-induced IL6 production in liver at 0.1 to 10 umol/kg, sc administered LPS 15 mins post compound treatment measured after 4 hrs by ELISA; assay type: functional, organism-based
Mus musculus [4] = assay: Antiinflammatory activity in Balb/C mouse assessed as reduction in LPS-induced IL6 production in brain at 0.1 to 10 umol/kg, sc administered LPS 15 mins post compound treatment measured after 4 hrs by ELISA; assay type: functional, organism-based
RAW264.7 [5] = assay: Antiinflammatory activity in mouse RAW264.7 cells assessed as reduction in LPS-induced nitric oxide production at 1 pM to 100 nM incubated for 2 hrs prior to LPS challenge measured after 24 hrs by Griess assay; assay type: functional, cell-based
How it was run: (§2)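 RAW 264.7 macrophages were plated at 1×10^5 per well, grown overnight and washed with PBS. Compounds in water (final 1 pM-100 nM, medium with 2% FCS) were added 2 h at 37 °C before E. coli 0111:B4 LPS, 2.5 µg/mL. TNF-α was sampled at 8 h; IL-6 and nitrite (Griess) at 24 h. ELISA was used for cytokines. Values are % of the LPS + medium value in each experiment. Budesonide was the reference. 2-3 experiments, 6 wells per concentration.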

RAW264.7 [6] = assay: Antiinflammatory activity in mouse RAW264.7 cells assessed as reduction in LPS-induced TNF-alpha production at 1 pM to 100 nM incubated for 2 hrs prior to LPS challenge measured after 8 hrs by ELISA; assay type: functional, cell-based; how it was run: as §2
RAW264.7 [7] = assay: Antiinflammatory activity in mouse RAW264.7 cells assessed as reduction in LPS-induced IL6 production at 1 pM to 100 nM incubated for 2 hrs prior to LPS challenge measured after 24 hrs by ELISA; assay type: functional, cell-based; how it was run: as §2
RAW264.7 [8] = assay: Antiinflammatory activity in mouse RAW264.7 cells assessed as reduction in LPS-induced TNF-alpha production at 100 pM incubated for 2 hrs prior to LPS challenge measured after 8 hrs by ELISA; assay type: functional; design: scale not given: the % may be the effect or the level left; how it was run: as §2
RAW264.7 [9] = assay: Antiinflammatory activity in mouse RAW264.7 cells assessed as reduction in LPS-induced IL-6 production at 100 pM incubated for 2 hrs prior to LPS challenge measured after 24 hrs by ELISA; assay type: functional; design: scale not given: the % may be the effect or the level left; how it was run: as §2
RAW264.7 [10] = assay: Antiinflammatory activity in mouse RAW264.7 cells assessed as reduction in LPS-induced nitric oxide production at 100 pM incubated for 2 hrs prior to LPS challenge measured after 24 hrs by Griess assay; assay type: functional; design: scale not given: the % may be the effect or the level left; how it was run: as §2
RAW264.7 [11] = assay: Cytoprotective activity against H2O2-induced oxidative stress in mouse RAW264.7 cells assessed as cell viability at 1 pM incubated for 2 hrs prior to H2O2 addition measured after 24 hrs by MTT assay (reference value: 68 to 72.8%); assay type: functional; settings: read-out: Activity
[12] = Cytotoxicity against mouse RAW264.7 cells assessed as cell viability at 10^-8 M after 24 hrs by MTT assay relative to control; assay type: cell-based; settings: read-out: Activity
How it was run: (§3)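 RAW 264.7 cells, seeded at 1×10^4 cells/mL and incubated 24 h, were exposed to compound from 1 pM to 100 nM. Viability was read by MTT (final 0.5 mg/mL, 1 h at 37 °C), with formazan dissolved in DMSO and OD at 570 nm. Results are compared with medium-only cells.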

[13] = Cytotoxicity against mouse RAW264.7 cells assessed as cell viability at 10^-7 M after 24 hrs by MTT assay relative to control; assay type: cell-based; settings: read-out: Activity; how it was run: as §3
[14] = Cytotoxicity against mouse RAW264.7 cells assessed as cell viability at 10^-9 M after 24 hrs by MTT assay relative to control; assay type: cell-based; settings: read-out: Activity; how it was run: as §3
[15] = Cytotoxicity against mouse RAW264.7 cells assessed as cell viability at 10^-11 M after 24 hrs by MTT assay relative to control; assay type: cell-based; settings: read-out: Activity; how it was run: as §3
[16] = Cytotoxicity against mouse RAW264.7 cells assessed as cell viability at 10^-10 M after 24 hrs by MTT assay relative to control; assay type: cell-based; settings: read-out: Activity; how it was run: as §3
[17] = Cytotoxicity against mouse RAW264.7 cells assessed as cell viability at 10^-12 M after 24 hrs by MTT assay relative to control; assay type: cell-based; settings: read-out: Activity; how it was run: as §3
Mus musculus [18] = assay: Antiinflammatory activity in Balb/C mouse assessed as reduction in LPS-induced TNF-alpha production in spleen at 1 umol/kg, sc administered LPS 15 mins post compound treatment measured after 4 hrs by ELISA; assay type: functional, organism-based; how it was run: as §1
Mus musculus [19] = assay: Antiinflammatory activity in Balb/C mouse assessed as reduction in LPS-induced IL6 production in spleen at 1 umol/kg, sc administered LPS 15 mins post compound treatment measured after 4 hrs by ELISA; assay type: functional, organism-based; how it was run: as §1
Mus musculus [20] = assay: Acute toxicity in Balb/C mouse assessed as change in activity at 100 umol/kg, sc measured over 72 hrs; assay type: organism-based; settings: in vivo
How it was run: (§4)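 Male Balb/C mice, 24-28 g, groups of 3; single sc injection of compound at 100 μmoles/kg or saline (1 mL/100 g). Food and water intake, body weight and general activity monitored over 72 h against saline-injected animals.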

RAW264.7 [21] = assay: Cytoprotective activity against H2O2-induced oxidative stress in mouse RAW264.7 cells assessed as decrease in caspase-3 activity at 1 pM incubated for 4 hrs prior to H2O2 addition measured after 90 mins by caspase-GloR reagent-based luminescence assay relative to control; assay type: functional; design: scale not given: the % may be the effect or the level left
How it was run: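 RAW 264.7 macrophages were pretreated with compound (1 pM or 1 nM) 4 h before H2O2 100 µM. Medium was replaced with fresh DMEM after 90 min and plates were incubated overnight. Caspase-Glo 3/7 reagent was added and luminescence read after 30 min at room temperature. Mean ± SD, 4-6 replicates.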

Mus musculus [22] = assay: Acute toxicity in Balb/C mouse assessed as change in food intake at 100 umol/kg, sc measured over 72 hrs; assay type: organism-based; settings: in vivo; how it was run: as §4
Mus musculus [23] = assay: Acute toxicity in Balb/C mouse assessed as change in water intake at 100 umol/kg, sc measured over 72 hrs; assay type: organism-based; settings: in vivo; how it was run: as §4
Mus musculus [24] = assay: Acute toxicity in Balb/C mouse assessed as change in body weight at 100 umol/kg, sc measured over 72 hrs; assay type: organism-based; settings: in vivo; how it was run: as §4
RAW264.7 [25] = assay: Antiinflammatory activity in mouse RAW264.7 cells assessed as reduction in LPS-induced IL-6 production at 1 nM incubated for 2 hrs prior to LPS challenge measured after 24 hrs by ELISA; assay type: functional; how it was run: as §2
RAW264.7 [26] = assay: Cytoprotective activity against H2O2-induced oxidative stress in mouse RAW264.7 cells assessed as decrease in LDH release at 1 pM incubated for 2 hrs prior to H2O2 addition by colorimetric assay relative to control; assay type: functional; design: scale not given: the % may be the effect or the level left
How it was run: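 RAW 264.7 cells were seeded and pretreated with compound before H2O2 100 µM, in serum-free medium. Collected medium was centrifuged and incubated with reaction mix 30 min at room temperature. LDH was measured as NADH formation by colorimetric read at 490 nm. n = 8-10 replicates per concentration.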

RAW264.7 [27] = assay: Cytoprotective activity against H2O2-induced oxidative stress in mouse RAW264.7 cells assessed as cell viability at 10 nM incubated for 2 hrs prior to H2O2 addition measured after 24 hrs by MTT assay (reference value: 68 to 72.8%); assay type: functional; settings: read-out: Activity
RAW264.7 [28] = assay: Cytoprotective activity against H2O2-induced oxidative stress in mouse RAW264.7 cells assessed as decrease in LDH release at 1 pM incubated for 2 hrs prior to H2O2 addition by colorimetric assay relative to control; design: scale not given: the % may be the effect or the level left
RAW264.7 [29] = assay: Cytoprotective activity against H2O2-induced oxidative stress in mouse RAW264.7 cells assessed as increase in cell viability at 1 pM incubated for 2 hrs prior to H2O2 addition measured after 24 hrs by MTT assay; assay type: functional, cell-based
How it was run: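 RAW 264.7 macrophages cultured in DMEM with 10% FCS, seeded at 1 x 10^4 cells/mL. Pretreated 2 h with compound (1 pM to 100 nM) before H2O2 at 100 μM. Viability read by MTT (0.5 mg/mL final, 1 h, 37 °C, DMSO lysis, OD 570 nm) relative to vehicle. 2-3 experiments, at least 6 wells per concentration; mean ± SEM.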

RAW264.7 [30] = assay: Antiinflammatory activity in mouse RAW264.7 cells assessed as reduction in LPS-induced nitric oxide production at 10 pM incubated for 2 hrs prior to LPS challenge measured after 24 hrs by Griess assay; assay type: functional; design: scale not given: the % may be the effect or the level left; how it was run: as §2
RAW264.7 [31] = assay: Antiinflammatory activity in mouse RAW264.7 cells assessed as reduction in LPS-induced IL-6 production at 10 pM incubated for 2 hrs prior to LPS challenge measured after 24 hrs by ELISA; assay type: functional; design: scale not given: the % may be the effect or the level left; how it was run: as §2
RAW264.7 [32] = assay: Antiinflammatory activity in mouse RAW264.7 cells assessed as reduction in LPS-induced TNF-alpha production at 10 pM incubated for 2 hrs prior to LPS challenge measured after 8 hrs by ELISA; assay type: functional; design: scale not given: the % may be the effect or the level left; how it was run: as §2

SMILES	Activity (Mus musculus [1])	Activity (Mus musculus [2])	Activity (Mus musculus [3])	Activity (Mus musculus [4])	Activity (RAW264.7 [5])	Activity (RAW264.7 [6])	Activity (RAW264.7 [9])	viability at 1 pM (RAW264.7 [11]) [%]	viability at 24 h, 0.01 µM [12] [%]	viability at 24 h, 0.1 µM [13] [%]	viability at 24 h, 0.001 µM [14] [%]	viability at 24 h, 1e-05 µM [15] [%]	viability at 24 h, 0.0001 µM [16] [%]	viability at 24 h, 1e-06 µM [17] [%]	Activity (Mus musculus [18])	Activity (Mus musculus [19])	also measured
COc1ccc2c(c1)CCN2CCCO.Cl	Active	Active	Active	Active	Active	Active	50%	95.6	91.4	91.9	95.3	93.4	93.9	91.9	Active	Active	Activity (RAW264.7 [7]): Active; Activity (RAW264.7 [8]): 50%; Activity (RAW264.7 [10]): 50%
COC(=O)CCN1CCc2ccccc21.Cl	Active	Active	Active	Active	Active	Active	Active	–	91.8	90.8	92.6	91.5	93.3	95	Active	Active	Activity (Mus musculus [20]): Non-Toxic; Activity (RAW264.7 [21]): 60%; Activity (Mus musculus [22]): Non-Toxic; Activity (Mus musculus [23]): Non-Toxic; Activity (Mus musculus [24]): Non-Toxic; Activity (RAW264.7 [25]): Active; Activity (RAW264.7 [26]): 16%; viability at 0.01 µM (RAW264.7 [27]): 85.9%; Activity (RAW264.7 [28]): 16%
O=c1c(O)c(-c2ccc(O)c(O)c2)oc2cc(O)cc(O)c12	–	–	–	–	–	–	–	–	–	–	–	–	–	–	–	–	Activity (RAW264.7 [29]): Active
COC(=O)CCN1CCc2cc(Cl)ccc21.Cc1ccc(S(C)(=O)=O)cc1	–	–	–	–	Active	Active	–	89.7	107	105	104	106	104	108	–	–	Activity (RAW264.7 [30]): 50%; Activity (RAW264.7 [31]): 50%; Activity (RAW264.7 [32]): 50%

Reference: ChEMBL document CHEMBL4177768, “Synthesis and Biological Evaluation of Derivatives of Indoline as Highly Potent Antioxidant and Anti-inflammatory Agents” (J Med Chem, 2018)
